Screening data from PubChem BioAssay.
In the library only some 3.4% were active in any assay of this set; here they are far more common.
TAAR1 antagonist = human TAAR1 antagonists, primary screen, Fluo-8 calcium fluorescence, CHO RD-HGA16 cells. antagonist. 1.5% of 360,000 active. inhibition, % at 3 µM. Trace amine-associated receptor 1 (Homo sapiens), Q96RJ0;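 active = inhibition above a per-plate cutoff, the mean inhibition of test compounds on that plate plus 3 SD, cut at about 49% in these data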;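 also: 0% = DMSO plus EC80 beta-PEA response and 100% = DMSO alone without agonist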
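test system = CHO RD-HGA16 cells bearing hTAAR1 | replication = singlicate | controls = DMSO-only wells and EC80 β-PEA-stimulated wells | reagent = EC80 β-phenethylamine stimulus | read-out basis = percent inhibition of PEA-evoked calcium signal, max/basal emission ratio | schedule = seeding 17-24 h prior, 75-min 37 °C, 30-min RT dye loading | signal = kinetic Fluo-8 calcium fluorescence measurement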
TAAR1 agonist = human TAAR1 agonists, primary screen, Fluo-8 calcium fluorescence, CHO RD-HGA16 cells; Trace amine-associated receptor 1 (Homo sapiens), Q96RJ0; vehicle wells 0%, saturating PEA agonist 100%; activation, % at 3 µM; 0.99% of 360,000 active; AID 624467, 2012;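 active = activation above the mean activation of all test compounds in the run plus 3 SD, cut at about 38% in these data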
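Signal – calcium-sensitive Fluo-8 signal, excitation 470-495, emission 515-575 nm · System – RD-HGA16 (CHO) cells co-expressing Gα16 and hTAAR1 · Incubation – 17-24 h seeding, 75 min 37 °C dye, 30 min RT · Compound dosing – 3 µM single concentration · Repeats – no replicates (n 1)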
GPR7 antagonist = GPR7 receptor antagonists, primary screen, cell-based, fluorescence, single concentration; Neuropeptides B/W receptor type 1 (Homo sapiens), P48145; GPR7-expressing cells, fluorescence antagonist assay; inhibition, % at 4.4 µM; 1.1% of 290,000 active; in the data active = inhibition above about 16%, passing the limit was not always enough;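 also: cells stimulated with the agonist NPW; 0% = agonist with vehicle and 100% = vehicle without agonist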
TRPML3 ag = human TRPML3 channel agonists, primary screen, cell-based, HEK293 TRPML3-YFP, Fluo-8 calcium fluorescence, 3 µM | Mucolipin-3 (Homo sapiens), Q8TDD5 | 0.29% of 220,000 active | activation, % at 3 µM | 100% = the carbachol control signal;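 active = activation above its plate's cutoff, the mean activation of the plate's test wells plus 3 SD, cut at about 12% in these data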;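 also: 0% = DMSO only wells and 100% = carbachol wells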
Target sequence (Q8TDD5 whole entry, looked up): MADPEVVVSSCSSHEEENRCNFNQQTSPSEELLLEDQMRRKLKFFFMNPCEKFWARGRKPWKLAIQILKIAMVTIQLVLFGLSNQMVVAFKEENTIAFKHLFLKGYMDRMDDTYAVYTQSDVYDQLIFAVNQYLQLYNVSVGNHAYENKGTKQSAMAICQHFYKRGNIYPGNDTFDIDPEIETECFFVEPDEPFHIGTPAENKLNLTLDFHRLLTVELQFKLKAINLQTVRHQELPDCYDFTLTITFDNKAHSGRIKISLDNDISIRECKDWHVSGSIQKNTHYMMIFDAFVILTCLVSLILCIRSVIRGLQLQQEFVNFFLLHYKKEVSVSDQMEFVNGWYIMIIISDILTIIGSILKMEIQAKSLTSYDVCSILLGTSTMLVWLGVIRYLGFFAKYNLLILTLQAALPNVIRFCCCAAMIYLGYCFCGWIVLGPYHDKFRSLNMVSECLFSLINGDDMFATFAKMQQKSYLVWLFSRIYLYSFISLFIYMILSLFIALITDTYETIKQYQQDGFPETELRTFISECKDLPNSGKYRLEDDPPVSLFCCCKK
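Material: HEK293 cells stably carrying human TRPML3-YFP; compound dosing: single dose, 3 µM final nominal compound, 0.3% DMSO final; incubation: 1-h 37 °C dye load, 5-s basal, 120-s post-compound reads; technique: Fluo-8 intracellular calcium fluorescence, excitation 470-495 nm, emission 515-575 nm; read-out basis: percent activation from peak-to-basal fluorescence ratio, scaled between DMSO and carbachol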
TRPN1 ag = zebrafish TRPN1 channel agonists, primary screen, cell-based, HEK293, calcium fluorescence. HEK293 zebrafish TRPN1-YFP, Fluo-8 calcium fluorescence; 100% = response to 87 µM carbachol. activation, % at 3 µM. AID 1424, 2008. 0.18% of 220,000 active. transient receptor potential cation channel N1 (TRPN1/NompC), Danio rerio;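 active = activation above its plate's cutoff, the mean activation of test wells on that plate plus 3 SD, cut at about 19% in these data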;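 also: 0% = DMSO alone and 100% = 87 µM carbachol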
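System: zebrafish TRPN1-YFP in HEK293 cells / Dosing: 3 µM single point / Timing: dye loading 1 h at 37 °C, then 30 min room temperature / Signal: Fluo-8 calcium fluorescence, excitation 470-495 nm, emission 515-575 nm / Read-out basis: percent activation from peak over basal fluorescence ratio, control-normalized / Control set: high carbachol 87 µM, low DMSO alone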
LANA-H2A inh = blockers of LANA interaction with H2A/H2B – biochemical, FP readout, HTS, primary screen. cell-free LANA-H2A/H2B peptide, fluorescence polarization. 0.6% of 320,000 active. Protein LANA1 (Human herpesvirus 8 type P (isolate GK18)), Q9QR71. inhibition, % (no concentration beside the values); in the data active = inhibition mostly above about 10%, no sharp cut-off; inactive = mostly below about 6.7%
The depositor's hits bear a star; · = not tested or not shown; + = active, no number; ! = a repeat was not active.

SMILES	TAAR1 antagonist	TAAR1 agonist	GPR7 antagonist	TRPML3 ag	TRPN1 ag	LANA-H2A inh
CC(=O)Oc1ccc(C(=O)Nn2cnnc2)cc1	3.9	8.3	-8.7	1.2	0.6	18.5*
N=C(N)SCCc1cccc(CCSC(=N)N)c1	5.1	1.1	·	·	·	4.9
Cc1c(NC(=O)C(C)OC(=O)COc2ccc(C#N)cc2)c(=O)n(-c2ccccc2)n1C (stereo not given)	-51.6	1.5	·	·	·	4.3
O=C(c1ccc(O)cc1)c1ccc(O)cc1O	-4.6	6.9	-12.7	0.7	1.4	12.3*
COc1ccc(CCNC(=O)/C=C/C(=O)O)cc1OC	-13.2	40.6*	3.0	0.8	0.1	1.3
CCN(CC(=O)Nc1ccc(NC(C)=O)cc1)C(=O)c1cc(-c2ccccc2Cl)nc2ccccc12	71.9*	39.3*	·	·	·	·
O=C(CCNC(=O)c1ccc(Br)cc1)NCCCN1CCOCC1	-7.5	0.8	·	·	·	51.1*
CNCc1cc(Br)c(OCC(=O)Nc2ccccc2OC)c(OC)c1	-0.2	4.9	1.2	1.9	0.7	-1.5
COc1cccc(OC)c1C(=O)Nc1cccc(NC(=O)c2cccs2)c1	2.2	4.8	-9.8	·	·	-0.7
Cc1ccc([C@@H]2CC=C(C(=O)O)[C@H](c3ccccc3)N2S(=O)(=O)c2ccc(C)cc2)cc1	3.8	4.7	·	·	·	-2.7
O=C(NCC1CCN(C(=O)C(=O)c2cccs2)CC1)c1cccnc1	1.7	1.3	·	·	·	·
COc1cccc2c1C(=O)c1c(O)c3c(c(O)c1C2=O)C[C@@](O)(C(=O)CO)C[C@@H]3O[C@H]1C[C@H](N)[C@@H](O)[C@H](C)O1	·	·	·	·	·	27.2*
CN1CCN(C(=O)c2cc3c(C(F)(F)F)nn(C)c3s2)CC1	-12.8	0.5	6.7	-0.2	-0.1	17.4*
Cc1cc(C)cc(OCC(O)CN2CCC(CN3C(=O)c4cccc5cccc(c45)C3=O)CC2)c1 (stereo not given)	-0.1	39.4*	·	·	·	2.0
COC(=O)[C@@]12C[C@@H](CC(=O)NCc3cccc(C(F)(F)F)c3)C(=O)N(Cc3ccc4c(c3)OCO4)C1=CCC(C)(C)C2	-19.2	5.9	·	·	·	·
COc1ccc(-c2sc3cc(OC)c(OC)cc3c2-c2ccc(O)cc2)cc1	-3.9	-1.1	·	·	·	+
COc1ccc(/C=C/C(=O)Nc2ccccc2)cc1OC	6.1	0.4	-2.4	-0.7	2.5	-0.2
COC(=O)c1cc2c(c3c4cc(F)ccc4n(S(=O)(=O)c4ccc(OC)cc4)c13)C(=O)N(Cc1ccccc1OC)C2	2.5	2.4	·	·	·	·
CN1OC[C@@H]2CN3C(=Nc4cc(C(F)(F)F)cc(C(F)(F)F)c4)Sc4ccccc4[C@@H]3C[C@@H]21	-22.2	19.2	·	·	·	·
O=C(COc1ccccc1)NC1CCCCCCC1	-3.9	0.2	3.1	·	·	8.9*
CC(C)CC(NC(=O)C(NC(=O)OC(C)(C)C)C(C)C)C(=O)NC(CCC(=O)OCc1ccccc1)C(N)=O (stereo not given)	-15.4	-0.3	-16.9	0.2	0.1	21.0*!
O=C(NCCCN1CCOCC1)C(Sc1ccccc1)c1ccccc1 (stereo not given)	-15.5	3.0	-3.2	0.8	0.9	52.7*
COc1cccc(CN(C)C(=O)c2cccc(S(=O)(=O)NCc3ccccc3)c2)c1OC	30.9	11.1	·	·	·	3.1
CC(C)c1onc(C(=O)N2CCCCCC2)c1[N+](=O)[O-]	-22.6	0.2	-5.7	1.3	-0.7	33.4*
C=CCN1CC(COCCCC)Oc2ccc(Cl)cc2S1(=O)=O (stereo not given)	21.9	4.6	·	·	·	·
SMILES	TAAR1 antagonist	TAAR1 agonist	GPR7 antagonist	TRPML3 ag	TRPN1 ag	LANA-H2A inh
Cc1c(NC(=O)/C=C/c2cn(-c3ccccc3)nc2-c2ccccc2)c(=O)n(-c2ccccc2)n1C	52.4*	11.8	-6.6	-0.3	-1.6	1.4
CC(N)C(=O)NC(C(=O)N1CCCC1C(=O)NC(c1ccccc1)c1ccccc1)C(C)C (stereo not given)	-5.3	4.0	·	·	·	5.1
COC(=O)[C@]12CCCCC=C1N(Cc1ccccc1)C(=O)[C@H](CC(=O)N1CCC(c3ccccc3)CC1)C2	53.8*	3.4	·	·	·	·
COC(=O)C1=C(C)N(C)C(=NCc2cc(OC)c(OC)c(OC)c2)NC1c1ccc(C(F)(F)F)cc1 (stereo not given)	-25.2	3.1	·	·	·	·
Cc1cc(CNC(=O)Cc2c(F)cccc2Cl)nn1C	·	·	19.3*	0.9	1.2	0.9
O=C(NC1CC1)c1cccc2c1C(=O)c1ccc(N3CCC(Cc4ccccc4)CC3)cc1S2(=O)=O	78.1*	46.2*	·	·	·	6.6
CCCCN(C(=O)CSCc1ccc(C)cc1)c1c(N)n(CCC)c(=O)[nH]c1=O	-20.7	0.9	-8.5	·	·	-1.0
CC(=O)Nc1ccc(N(C(=O)c2ccco2)C(C(=O)NC2CCCC2)c2cccs2)cc1 (stereo not given)	-13.2	9.6	-2.7	0.1	0.6	3.3
COc1ccc(CN(C)C(=O)c2cccc(Oc3ccccc3)c2)c(OC)c1OC	53.8*	11.1	2.1	·	·	13.3
CCOC(=O)N1CCN(C(=O)/C=C/c2ccc(C(C)(C)C)cc2)CC1	-12.5	2.1	5.5	·	·	37.5*
COc1ccc(CCNC(=O)/C=C\c2ccccc2)cc1OC	-16.6	4.0	2.9	0.3	1.6	-12.3
O=C(NCc1ccccc1)[C@H]1CCCN1C(=O)[C@H]1CCCN1C(=O)c1ccc(F)cc1F	-12.9	0.6	·	·	·	·
COc1ccccc1CCn1cnc2c3cc(C)ccc3n(C)c2c1=O	11.6	4.9	7.5	-0.4	-1.6	24.0*
CCN(c1ccccc1)S(=O)(=O)c1ccc(Cl)c(NC(=O)CNCc2ccccc2OC)c1	55.5*	4.6	·	·	·	0.9
COc1ccc(NC(=O)CCN2CCN(c3ccccc3F)CC2)c(OC)c1	19.4	-1.8	11.9	·	·	3.3
O=C(NC(CO)Cc1ccc([N+](=O)[O-])cc1)C(Cl)Cl (stereo not given)	·	·	-8.5	0.7	1.2	22.0*
Fc1cccc(Cc2c(-c3ccco3)nc3c4ccccc4ccn23)c1	-18.0	6.9	·	·	·	·
C[C@@H]1ON(C)[C@H]2C[C@H]3c4[nH]c5cccc(-c6ccccc6F)c5c4CCN3C(=O)[C@@H]12	23.8	7.2	·	·	·	·
CCCCN(C)c1c(C)nc2ccc(C(=O)Nc3cc(-c4ccccc4)ccc3OC)cn12	-22.1	-0.8	·	·	·	·
O=C(C1CC(=O)N(C2CCCCC2)C1)N1CCN(c2cccc(C(F)(F)F)c2)CC1 (stereo not given)	-0.8	2.5	-7.2	·	·	5.3
Cc1noc(C)c1C(=O)N(C)C[C@@H]1OCc2ccccc2-c2c(n(C)c3ccccc23)C(=O)N([C@H](C)CO)C[C@H]1C	-16.3	1.3	·	·	·	·
CN(Cc1c(C(=O)N2CCCCCCC2)nc2ccc(Cl)cn12)C1CCOC1 (stereo not given)	-17.8	1.9	-12.1	·	·	19.4*
CC(=O)c1ccc(NC(=O)CSc2ccc(-c3ccc(-n4cccn4)cc3)nn2)cc1	-0.3	1.0	·	·	·	-2.6
